# Screening data from PubChem BioAssay.
# Most compounds without a hit are left out; they make up all but 1.9% or so of the library.
# NPY-Y1 antag – NPY-Y1 (human) receptor antagonism; P25929; HEK293-CNG Y1 cells, membrane potential fluorescence; NPY at EC95, then isoproterenol; inhibition, % at 3.6 µM; 1% of 200,000 active; AID 1040;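 active = inhibition above the campaign mean inhibition of all tested compounds plus 3 SD, cut at about 20% in these data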;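 also: 0% = DMSO wells given NPY plus isoproterenol and 100% = isoproterenol alone without NPY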
# Target sequence (P25929 whole entry, looked up): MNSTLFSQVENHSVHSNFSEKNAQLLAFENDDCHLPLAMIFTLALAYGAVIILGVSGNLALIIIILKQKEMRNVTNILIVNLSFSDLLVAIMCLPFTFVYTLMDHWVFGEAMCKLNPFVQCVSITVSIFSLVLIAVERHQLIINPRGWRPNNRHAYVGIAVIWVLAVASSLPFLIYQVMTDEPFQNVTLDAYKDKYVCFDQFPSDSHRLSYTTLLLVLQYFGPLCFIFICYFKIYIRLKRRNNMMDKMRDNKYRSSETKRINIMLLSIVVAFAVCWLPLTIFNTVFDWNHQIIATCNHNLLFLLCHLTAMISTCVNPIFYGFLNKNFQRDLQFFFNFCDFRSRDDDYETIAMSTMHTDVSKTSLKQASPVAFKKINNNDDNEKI
#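 Assay system: HEK293 Y1/CNG channel cell line; Doses: single compound dose of 3.6 µM, 0.4% DMSO; Timing: dye 3 h, compound 60 min room temperature, stimulation 45 min; Technique: Membrane-potential fluorescent dye readout; Measure: % inhibition of NPY effect.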
# NPY-Y2 PAM-ag – human NPY-Y2 potentiation or agonism, primary screen. P49146. cells expressing NPY-Y2, potentiator/agonist read-out. activation, % at 3.6 µM. 0.45% of 220,000 active; in the data active = activation above about 27%;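 also: cells stimulated with NPY near EC25 plus isoproterenol at EC100; 0% = vehicle plus submaximal agonist and 100% = vehicle plus saturating agonist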
# NPY-Y2 antag – blocks the human neuropeptide Y Y2 receptor. NPY-Y2 expressing cells, antagonist mode. 0.99% of 140,000 active. AID 793. inhibition, % at 2.7 µM. P49146;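 also: 0% = vehicle with agonist challenge and 100% = reference antagonist with challenge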
# NPY-Y1 PAM-ag – human NPY-Y1 potentiation or agonism, primary screen; AID 1304; activation, % at 3.6 µM; P25929; NPY-Y1 expressing cells, potentiator/agonist activation; 0.37% of 220,000 active; in the data active = activation above about 33%, passing the limit was not always enough;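 also: cells stimulated with NPY at EC10 then isoproterenol at EC100; 0% = low agonist plus stimulus and 100% = saturating agonist plus stimulus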
# NPY1 antag conf – human NPY-Y1 antagonism, confirmation; 21% of 1,200 active; AID 1254; shares compounds with NPY-Y1 antag; inhibition, % at 3.6 µM; HEK293-CNG NPY-Y1, membrane potential fluorescence, cAMP; NPY challenge against isoproterenol-raised cAMP; in the data active = inhibition above about 20%;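 also: 0% = vehicle with agonist plus stimulus and 100% = stimulus alone without agonist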
# NPY-Y2 antag ct – antagonizes human NPY-Y2, counter-screen to NPY-Y1 antagonists; shares compounds with NPY-Y1 antag; HEK293 NPY-Y2 CNG membrane potential fluorescence, antagonism; cells given NPY, then isoproterenol; inhibition, % at 3.6 µM; 28% of 1,200 active;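 also: 0% = DMSO with agonist challenge and 100% = reference antagonist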
# * hit, by the source's call; x = no result given. Rule as the data show it, unless noted: active = inhibition above about 17%; inactive = the rest.
SMILES,NPY-Y1 antag,NPY-Y2 PAM-ag,NPY-Y2 antag,NPY-Y1 PAM-ag,NPY1 antag conf,NPY-Y2 antag ct
COc1ccc(/C(N)=N/OC(=O)CSc2ccc(C)cc2)cc1OC,21.4*,-20.1,11.3,-31.2,10.4,14.2
CCN(CC)S(=O)(=O)c1ccc(N2CCCCC2)c(NC(=O)c2ccncc2)c1,-0.6,5.1,x,9.4,x,x
COC(=O)c1cn(NC(=O)Cc2ccccc2Br)c(=O)c2ccccc12,4.4,-6.5,x,7.5,x,x
c1ccc(-c2cn(-c3ccccc3)c3[n+]2CCS3)cc1,-1.0,-10.8,x,11.1,x,x
COC(=O)c1ccc(OCC2c3cc(OC)c(OC)cc3CCN2C(=O)c2ccco2)cc1 (stereo not given),22.2*,-15.2,14.4,-29.8,19.7,18.3*
CCOC(=O)C1(Cc2ccc(Cl)cc2)CCN(C(=O)c2cc(C)nc(C)n2)CC1,-1.5,6.8,x,-15.8,x,x
O=C(Nc1nc2ccccc2n1CCOc1ccccc1)c1ccco1,8.5,-30.6,10.7,-56.1,x,x
CCN1CCN(c2ccc(S(=O)(=O)N3CCCC3)cn2)CC1,0.8,12.9,x,7.4,x,x
O=C(Nc1ccc2ccccc2n1)Nc1cccs1,x,9.7,x,7.8,x,x
COc1ccc(OC)c(-n2c(-c3cc(-c4ccc(F)cc4)n[nH]3)n[nH]c2=S)c1,0.8,1.8,1.8,-23.5,x,x
COC(=O)c1ccc(Cn2cnc3c(cnn3-c3ccc(F)cc3)c2=O)o1,7.0,-30.7,7.6,-32.0,x,x
CCCCNC(=O)c1onc(CSc2ccc(Cl)cc2)c1C(=O)O,21.1*,-47.5,16.6,-34.0,22.7*,12.3
Cc1ccc(C2C3=C(CC(C)(C)CC3=O)NC3=C2C(=O)c2ccccc23)cc1 (stereo not given),21.9*,-6.8,6.7,-16.4,13.7,17.6*
Cc1nnc(SCc2ccc([N+](=O)[O-])cc2)o1,2.1,-9.3,x,-4.2,x,x
CCN(CC(=O)Nc1ccccc1OC)C(=O)COc1ccc2ccccc2c1,23.9*,-16.2,15.2,-38.6,16.8,7.1
COc1ccc(N2CCc3c(C)nc4c(OC)cc(OC)cc4c32)cc1,34.1*,-18.0,x,-31.1,25.9*,23.6*
CCOC(=O)Cn1nc(-c2ccccc2)nc1-c1ccccc1,12.3,3.5,-2.4,3.2,x,x
COCCCn1c(SCc2ccc(OC)cc2)nc2cc(OC)c(OC)cc2c1=N,9.5,-0.6,2.6,4.9,x,x
N#Cc1nc(COc2ccc(Br)cc2)oc1NCCCn1ccnc1,26.5*,-21.2,7.3,-13.9,5.6,8.0
CCOC(=O)Cn1nc(C(F)F)c(Br)c1C,-0.8,1.6,x,-0.2,x,x
CCCSc1nc2cc(OC)c(OC)cc2c(=N)n1CCCN1CCOCC1,71.3*,-43.1,x,-52.0,22.4*,31.7*
CCOC(=O)CC1C(=O)NCCN1C(=O)c1cc2c(=O)n3cccc(C)c3nc2s1 (stereo not given),0.6,-9.4,0.3,-15.7,x,x
O=C(O)CCNS(=O)(=O)c1ccc2c(c1)CCCC2,1.7,1.5,x,6.5,x,x
CCNc1nc(NCC)nc(SCCOC(=O)Nc2ccc(Cl)cc2Cl)n1,24.0*,-21.2,12.7,-39.6,9.7,11.8
COc1cc(-c2nnc(COc3ccc4ccccc4c3)o2)cc(OC)c1OC,22.7*,10.4,9.3,-8.2,17.4,14.1
SMILES,NPY-Y1 antag,NPY-Y2 PAM-ag,NPY-Y2 antag,NPY-Y1 PAM-ag,NPY1 antag conf,NPY-Y2 antag ct
CC(Oc1ccc(F)cc1)C(=O)Nc1ccc2ccccc2c1 (stereo not given),40.6*,-2.2,16.4,-21.5,14.1,10.6
COc1cccc(-c2cc(C(=O)Nc3nc4ccccc4s3)c3ccccc3n2)c1,30.6*,-134.8,15.5,-135.3,26.2*,38.3*
COC(=O)/C(=N/Nc1ccccc1C)N1CCCc2ccccc21,35.8*,-20.1,6.2,-18.5,15.9,13.0
Cc1ccc(C(=O)NCCc2ccc(F)cc2)s1,-8.3,17.3,x,23.1,x,x
CCOc1ccccc1-c1nn2c(Cc3ccccc3)nnc2s1,52.2*,-18.6,10.2,-73.7,31.8*,59.3*
CCC1=Nc2cc(C(=O)O)ccc2Sc2ccc(Cl)cc21,68.6*,-1.2,3.7,14.2,2.4,1.2
